Data set [1] has as its system Mus musculus. The experiment in a line: Antinociceptive activity in Swiss albino mouse assessed as inhibition of acetic acid-induced writhing at 5 mg/kg administered 30 mins prior to acetic acid-challenge measured for 30 mins relative to control. It counts as functional. For orientation: In writhing tests, fewer writhes than in controls are read as antinociception.

Data set [2] concerns Mus musculus. Briefly: Antinociceptive activity in Swiss albino mouse assessed as inhibition of formalin-induced flinching at 5 mg/kg administered 30 mins prior to test measured up to 5 mins relative to control. The class given is functional.
Data set [3] concerns Mus musculus. The experiment in a line: Neurotoxicity in Swiss albino mouse assessed as minimal motor impairment at 300 mg/kg after 4 hrs by rotarod test. It counts as toxicity, organism-based. To be noted: in vivo. Further details: dose 300 mg/kg. In outline: (§1)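 Swiss albino mice of either sex, 20-25 g, dosed at 30, 100 and 300 mg/kg, three per group. Minimal motor impairment scored by rotarod at 0.5 and 4.0 h after dosing. Reported value is the lowest dose giving impairment in half or more of the mice.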
Background: In the rotarod test animals must keep their balance on a rotating rod.

In data set [4] the test system is Mus musculus. Briefly: Neurotoxicity in Swiss albino mouse assessed as minimal motor impairment at 300 mg/kg after 0.5 hrs by rotarod test. The class given is toxicity, organism-based. Further details: dose 300 mg/kg. To be noted: in vivo. Summed up: as §1
In data set [5] the test system is Mus musculus. The experiment in a line: Antinociceptive activity in Swiss albino mouse assessed as inhibition of formalin-induced flinching at 5 mg/kg administered 30 mins prior to test measured for 10 to 30 mins relative to control. The class given is functional.
Data set [6] has as its system Rattus norvegicus. The experiment in a line: Antinociceptive activity in Wistar rat partial sciatic nerve ligation model assessed as reversal of cold allodynia at 100 mg/kg, ip after 30 mins (reference value: 4.1 +/- 1.0%). To be noted: route intraperitoneal. The class given is functional.
The test system of data set [7] is Rattus norvegicus. The experiment in a line: Antinociceptive activity in Wistar rat chronic constriction injury model assessed as reversal of mechanical allodynia at 100 mg/kg, ip after 60 mins (reference value: 4.9 +/- 1.0%). It counts as functional. To be noted: route intraperitoneal.
The test system of data set [8] is Rattus norvegicus. Briefly: Antinociceptive activity in Wistar rat partial sciatic nerve ligation model assessed as reversal of tactile allodynia at 100 mg/kg, ip after 60 mins (reference value: 12.5 +/- 1.2%). The class given is functional. Particulars: route intraperitoneal.
Data set [9] is filed under the species Mus musculus. Briefly: Neurotoxicity in Swiss albino mouse assessed as minimal motor impairment after 4 hrs by rotarod test. It counts as toxicity, organism-based. Particulars: in vivo. In outline: (§2)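 Mice, either sex, 20-25 g, dosed at 30, 100 and 300 mg/kg. Minimal motor impairment was scored on the rotarod at 0.5 and 4.0 h. Value reported is the minimum dose showing the effect in half or more of three mice per group.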

For data set [10], the system named is Rattus norvegicus. The experiment in a line: Antinociceptive activity in Wistar rat partial sciatic nerve ligation model assessed as reversal of tactile allodynia at 100 mg/kg, ip after 30 mins (reference value: 7.7 +/- 0.7%). The class given is functional. To be noted: route intraperitoneal.
Data set [11] relates to Rattus norvegicus. The experiment in a line: Antinociceptive activity in Wistar rat partial sciatic nerve ligation model assessed as reversal of mechanical allodynia at 100 mg/kg, ip after 30 mins (reference value: 2.9 +/- 0.3%). The class given is functional. To be noted: route intraperitoneal.
The test system of data set [12] is Mus musculus. Briefly: Antinociceptive activity in Swiss albino mouse assessed as inhibition of acetic acid-induced writhing at 100 mg/kg administered 30 mins prior to acetic acid-challenge measured for 30 mins relative to control. It counts as functional. Summed up:
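Swiss albino mice (20–25 g, either sex); writhing induced by i.p. 0.1 mL of 2.0% v/v acetic acid given half an hour after test compound dosing.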

The test system of data set [13] is Rattus norvegicus. Briefly: Antinociceptive activity in Wistar rat chronic constriction injury model assessed as reversal of tactile allodynia at 100 mg/kg, ip after 120 mins (reference value: 4.1 +/- 2.1%). The class given is functional. To be noted: route intraperitoneal.
Data set [14] is filed under the species Mus musculus. Briefly: Neurotoxicity in Swiss albino mouse assessed as minimal motor impairment after 0.5 hrs by rotarod test. It counts as toxicity, organism-based. To be noted: in vivo. In outline:
as §2

Data set [15] concerns Rattus norvegicus. The experiment in a line: Antinociceptive activity in Wistar rat chronic constriction injury model assessed as reversal of cold allodynia at 100 mg/kg, ip after 30 mins (reference value: 0.6 +/- 2.7%). It counts as functional. Particulars: route intraperitoneal.
The test system of data set [16] is Rattus norvegicus. The experiment in a line: Antinociceptive activity in Wistar rat chronic constriction injury model assessed as reversal of tactile allodynia at 100 mg/kg, ip after 60 mins (reference value: 1.3 +/- 0.3%). It counts as functional. Particulars: route intraperitoneal.
Data set [17] has as its system Rattus norvegicus. Briefly: Antinociceptive activity in Wistar rat chronic constriction injury model assessed as reversal of spontaneous pain response at 100 mg/kg, ip after 30 mins (reference value: 8.9 +/- 4.6%). To be noted: route intraperitoneal. The class given is functional.
Data set [18] deals with Rattus norvegicus. The experiment in a line: Antinociceptive activity in Wistar rat partial sciatic nerve ligation model assessed as reversal of mechanical allodynia at 100 mg/kg, ip after 60 mins (reference value: 2.8 +/- 0.3%). It counts as functional. Particulars: route intraperitoneal.
The test system of data set [19] is Rattus norvegicus. Briefly: Antinociceptive activity in Wistar rat chronic constriction injury model assessed as reversal of cold allodynia at 100 mg/kg, ip after 60 mins (reference value: 6.3 +/- 1.9%). The class given is functional. To be noted: route intraperitoneal.
The subject of data set [20] is Rattus norvegicus. Briefly: Antinociceptive activity in Wistar rat partial sciatic nerve ligation model assessed as reversal of spontaneous pain response at 100 mg/kg, ip after 120 mins (reference value: 1.2 +/- 0.1%). The class given is functional. To be noted: route intraperitoneal.
For data set [21], the system named is Rattus norvegicus. Briefly: Antinociceptive activity in Wistar rat chronic constriction injury model assessed as reversal of spontaneous pain response at 100 mg/kg, ip after 60 mins (reference value: 4.6 +/- 0.6%). The class given is functional. Particulars: route intraperitoneal.
For data set [22], the system named is Rattus norvegicus. Briefly: Antinociceptive activity in Wistar rat partial sciatic nerve ligation model assessed as reversal of spontaneous pain response at 100 mg/kg, ip after 60 mins (reference value: 2.9 +/- 0.3%). The class given is functional. Particulars: route intraperitoneal.
The subject of data set [23] is Mus musculus. The experiment in a line: Antinociceptive activity in Swiss albino mouse assessed as inhibition of formalin-induced flinching at 100 mg/kg administered 30 mins prior to test measured up to 5 mins relative to control. The class given is functional.
The subject of data set [24] is Rattus norvegicus. The experiment in a line: Antinociceptive activity in Wistar rat partial sciatic nerve ligation model assessed as reversal of spontaneous pain response at 100 mg/kg, ip after 30 mins (reference value: 3.2 +/- 0.3%). Particulars: route intraperitoneal. The class given is functional.
Data set [25] relates to Rattus norvegicus. Briefly: Antinociceptive activity in Wistar rat partial sciatic nerve ligation model assessed as reversal of cold allodynia at 100 mg/kg, ip after 120 mins (reference value: 1.5 +/- 0.5%). The class given is functional. Particulars: route intraperitoneal.
The subject of data set [26] is Rattus norvegicus. The experiment in a line: Antinociceptive activity in Wistar rat partial sciatic nerve ligation model assessed as reversal of cold allodynia at 100 mg/kg, ip after 60 mins (reference value: 2.5 +/- 0.3%). The class given is functional. Particulars: route intraperitoneal.
In data set [27] the test system is Mus musculus. Briefly: Antinociceptive activity in Swiss albino mouse assessed as inhibition of formalin-induced flinching at 100 mg/kg administered 30 mins prior to test measured for 10 to 30 mins relative to control. The class given is functional.
In data set [28] the test system is Rattus norvegicus. Briefly: Antinociceptive activity in Wistar rat partial sciatic nerve ligation model assessed as reversal of tactile allodynia at 100 mg/kg, ip after 120 mins relative to control. The class given is functional. To be noted: route intraperitoneal.
Data set [29] relates to Rattus norvegicus. The experiment in a line: Antinociceptive activity in Wistar rat chronic constriction injury model assessed as reversal of cold allodynia at 100 mg/kg, ip after 120 mins (reference value: 5.4 +/- 1.9%). It counts as functional. Particulars: route intraperitoneal.
Data set [30] has as its system Rattus norvegicus. Briefly: Antinociceptive activity in Wistar rat chronic constriction injury model assessed as reversal of mechanical allodynia at 100 mg/kg, ip after 120 mins (reference value: 5.3 +/- 0.5%). It counts as functional. To be noted: route intraperitoneal.
Data set [31] concerns Rattus norvegicus. The experiment in a line: Antinociceptive activity in Wistar rat chronic constriction injury model assessed as reversal of mechanical allodynia at 100 mg/kg, ip after 30 mins (reference value: 4.7 +/- 2.1%). It counts as functional. Particulars: route intraperitoneal.
For data set [32], the system named is Rattus norvegicus. Briefly: Antinociceptive activity in Wistar rat chronic constriction injury model assessed as reversal of spontaneous pain response at 100 mg/kg, ip after 120 mins (reference value: 4.5 +/- 0.2%). It counts as functional. Particulars: route intraperitoneal.
In data set [33] the test system is Rattus norvegicus. Briefly: Antinociceptive activity in Wistar rat partial sciatic nerve ligation model assessed as reversal of mechanical allodynia at 100 mg/kg, ip after 120 mins (reference value: 2.9 +/- 0.3%). The class given is functional. Particulars: route intraperitoneal.
For data set [34], the system named is Rattus norvegicus. Briefly: Antinociceptive activity in Wistar rat chronic constriction injury model assessed as reversal of tactile allodynia at 100 mg/kg, ip after 30 mins (reference value: 3.4 +/- 0.8%). The class given is functional. To be noted: route intraperitoneal.

What is called inhibition in vivo is how much of the control response was suppressed. As for `COc1ccc2c(c1)c(CC(=O)O)c(C)n2C(=O)c1ccc(Cl)cc1` [INDOMETHACIN], the results for the inhibition in vivo at 5 mg/kg in [1], in data set [2] and in data set [5] were 96.1%, 4.7% and 72.1%, respectively. Besides, the Activity entry in data set [3] and in data set [4] was “Non-toxic” each time.
Take `CCN1CCc2c(c(C)nn2C(=O)Nc2cc(C)ccc2C)C1`: the Activity is listed as 17.1% in data set [6]; 20.7% in data set [7]; 16% in data set [8]; 27.6% in data set [10]; 39.6% in [11]; 2.2% in data set [13]. Besides, the Activity in data set [15] worked out at 18.4%; in [16], 9.9%; in data set [17] it was 23.6%; in [18] it was 20.8%; in data set [19], 18.7%; in data set [20], 4.8%. Also, the Activity in data set [21] came out at 33.3%; in [22], 11.1%; in data set [24], 7.5%; in data set [25] it was 12%; in data set [26] it was 14.8%; in [28], 3.5%. Moreover, the Activity in data set [29] is 14.1%; in [30], 16.8%; in data set [31], 3.8%; in data set [32] it was 27.7%; in data set [33] it was 14.6%; in [34], 17.3%. The MLD in [9] and in data set [14] was 300 mg/kg each time. The inhibition in vivo at 100 mg/kg was determined as 62.2% in [12], 2.6% in data set [23] and 55.8% in data set [27].

Values taken from ChEMBL document CHEMBL2412964, “Discovery of novel tetrahydro-pyrazolo [4,3-c] pyridines for the treatment of neuropathic pain: synthesis and neuropharmacology” (Eur J Med Chem, 2013).
